Screening results (PubChem)
This is a sample that favours compounds with a hit; in the whole collection about 2.1% have one here.
VIM-2 inhibitor = VIM-2 metallo-beta-lactamase inhibitors, primary screen, biochemical, epi-absorbance readout, Pseudomonas aeruginosa enzyme. purified VIM-2, nitrocefin hydrolysis, epi-absorbance fluorescence. inhibition, % at 5.6 µM. AID 1527, 2009. hit rate 0.89% among 290,000;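 active = inhibition above the mean of all tested compounds plus 3 SD, cutoff set per screening run, cut at about 7.5% in these data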;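 note: red hydrolysis product quenches plate fluorescence so inhibitors raise well fluorescence; 0% = enzyme with DMSO and 100% = DMSO without enzyme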
TRPML3 ag = human TRPML3 channel agonists, primary screen, cell-based, HEK293 TRPML3-YFP, Fluo-8 calcium fluorescence, 3 µM; Mucolipin-3 (Homo sapiens), Q8TDD5; 100% = the carbachol control signal; activation, % at 3 µM; hit rate 0.29% among 220,000;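 active = activation above its plate's cutoff, the mean activation of the plate's test wells plus 3 SD, cut at about 12% in these data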;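 note: 0% = DMSO only wells and 100% = carbachol wells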
Target sequence (Q8TDD5 whole entry, looked up): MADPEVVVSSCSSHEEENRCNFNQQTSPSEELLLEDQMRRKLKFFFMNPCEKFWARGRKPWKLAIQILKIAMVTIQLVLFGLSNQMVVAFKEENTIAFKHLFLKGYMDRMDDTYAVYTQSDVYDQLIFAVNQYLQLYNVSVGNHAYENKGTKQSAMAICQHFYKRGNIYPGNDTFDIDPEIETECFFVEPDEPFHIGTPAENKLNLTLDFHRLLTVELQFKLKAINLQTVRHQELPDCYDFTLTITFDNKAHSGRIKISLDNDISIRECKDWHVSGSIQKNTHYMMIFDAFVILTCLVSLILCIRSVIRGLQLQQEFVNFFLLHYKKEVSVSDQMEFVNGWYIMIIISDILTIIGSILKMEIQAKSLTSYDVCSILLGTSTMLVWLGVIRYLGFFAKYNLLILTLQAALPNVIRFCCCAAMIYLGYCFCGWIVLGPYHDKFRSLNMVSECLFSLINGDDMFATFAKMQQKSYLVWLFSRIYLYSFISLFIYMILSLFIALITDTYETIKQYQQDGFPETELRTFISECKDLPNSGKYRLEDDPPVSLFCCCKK
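Test system: TRPML3-YFP stable HEK293 cells. Doses: single point at 3 µM. Incubation: dye loading 1 h 37 °C then 30 min ambient, 125 s read. Signal: Fluo-8 calcium dye fluorescence, ex 470-495, em 515-575 nm. Measure: percent activation from peak-to-basal fluorescence ratio, scaled between DMSO and carbachol.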
TRPN1 ag = zebrafish TRPN1 channel agonists, primary screen, cell-based, HEK293, calcium fluorescence; transient receptor potential cation channel N1 (TRPN1/NompC), Danio rerio; HEK293 zebrafish TRPN1-YFP, Fluo-8 calcium fluorescence; 100% = response to 87 µM carbachol; activation, % at 3 µM; hit rate 0.18% among 220,000; AID 1424, 2008;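 active = activation above its plate's cutoff, the mean activation of test wells on that plate plus 3 SD, cut at about 19% in these data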;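 note: 0% = DMSO alone and 100% = 87 µM carbachol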
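Control set: carbachol 87 µM as high control, DMSO as low control; system: HEK293 stable line with zebrafish TRPN1-YFP; read-out: % activation versus carbachol response; detection: intracellular calcium fluorescence with Fluo-8; doses: single test compound dose, 3 µM nominal, 0.3% DMSO; schedule: dye 1 h 37 °C plus 30 min RT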
CRFBP-R2 agonist = agonists of CRF-BP/CRF-R2 complex, primary screen, cell-based, HEK293, calcium dye fluorescence, uHTS | AID 588473, 2011 | activation, % at 13.2 µM | hit rate 0.46% among 350,000 | CRF-binding protein / CRF receptor 2 complex (human) | calcium dye fluorescence (FLIPR); percent of saturating CRF peptide response;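 active = activation of at least 50%, plus an integration ratio under a set limit after plate pattern correction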;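 note: plate controls were neutral control wells without compound for no effect and CRF at EC100 for full effect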
IMP-1 inh = IMP-1 metallo-beta-lactamase inhibitors, primary screen, biochemical, epi-absorbance readout, Pseudomonas aeruginosa enzyme; hit rate 0.45% among 290,000; inhibition, % at 5.6 µM; AID 1556, 2009; purified IMP-1, nitrocefin hydrolysis, epi-absorbance fluorescence; metallo-beta-lactamase IMP-1 (Pseudomonas aeruginosa);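 active = inhibition above the mean plus 3 SD of all compounds in the same screening run, cut at about 4.5% in these data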;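 note: 0% = IMP-1 with DMSO and 100% = DMSO wells lacking enzyme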
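System – purified recombinant IMP-1 beta-lactamase · Input – IMP-1 dispensed at 0.2 nM · Timing – 15 min preincubation plus 25 min reaction at 25 °C · Signal – Epi-absorbance fluorescence, 480 nm excitation, 530 nm emission · Measure – percent IMP-1 inhibition derived from blank-referenced optical density · Controls – Enzyme-plus-DMSO low control, enzyme-free DMSO high control · Replication – singlicate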
CRFBP-R2 block = antagonists of CRF-BP/CRF-R2 complex, primary screen, cell-based, HEK293, calcium dye fluorescence, uHTS; CRF-induced calcium fluorescence; AID 588475, 2011; inhibition, % at 11.8 µM; hit rate 0.59% among 350,000;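 active = inhibition of the ligand-induced calcium signal above about 50% at the single tested concentration, limit read from the data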
* = called active by the depositor; x = no result shown.

SMILES	VIM-2 inhibitor	TRPML3 ag	TRPN1 ag	CRFBP-R2 agonist	IMP-1 inh	CRFBP-R2 block
Cc1c(Cl)ccc2c1NC(=O)[C@]21N[C@@H](CCC(N)=O)[C@H]2C(=O)N(c3ccc(F)cc3)C(=O)[C@H]21	-2	0	0	1	-5	-7
COCCN1CCN(C(=O)c2cc(COc3cc(C)ccc3C)on2)CC1	0	x	x	-2	-1	71*
O=C(O)C1=C(C(=O)Nc2ccc(F)c(Cl)c2)CCCC1	4	0	0	-4	10*	-19
CC1=CCC(C(=O)O)C(C(=O)NC2CCCCC2)C1 (centres undefined)	-1	x	x	-1	32*	4
O=C(NCC1CCCO1)c1ccc2c(c1)C(=O)N(c1cccc([N+](=O)[O-])c1)C2=O (centres undefined)	0	x	x	-3	0	8
CCN1/C(=C\C=C2\C(=O)N(c3ccccc3)C(=S)N2C)Sc2ccccc21	-3	1	0	-2	-3	-11
CCn1c(=O)c2cc(C(=O)N3CCCC3)sc2c2ccccc21	-1	0	-1	x	-4	x
Cc1c(NC(=S)N/N=C\c2ccccc2O)c(=O)n(-c2ccccc2)n1C	7.8*	1	0	0	-4	-3
C[C@H]1CN([C@@H](C)CO)C(=O)CCCn2cc(nn2)CO[C@@H]1CN(C)S(=O)(=O)c1ccc(Oc2ccccc2)nc1	x	x	x	0	x	2
CCc1ccc(NC(=O)CN(CC(=O)Nc2ccc(CC)cc2)CC(C)O)cc1 (centres undefined)	2	x	x	0	18*	-5
Cc1cc(NC(=O)COC(=O)[C@@H](NS(=O)(=O)c2ccccc2)C(C)C)no1	-1	0	1	-3	-2	-6
COc1ccc(NC(=O)C(Cl)=C(Cl)Cl)cn1	-1	0	0	2	0	25
CCOC(=O)C1CCN(c2nc3cc(OC)ccc3cc2C#N)CC1	0	-1	1	-1	0	57*
CC1=CN2C(=N)/C(=C/c3ccc([N+](=O)[O-])o3)C(=O)N=C2S1	-2	1	3	56*	-1	-112
COc1ccc(C2SCC(=O)N2c2ccc(OC)cc2)cc1 (centres undefined)	-1	x	x	-1	-3	3
COC(=O)c1ccc(SCC(=O)NCc2ccccc2)c([N+](=O)[O-])c1	-3	x	x	-7	-3	10
CCn1c(C)c(C(C)=O)c(N2CCN(c3ccccc3)CC2)nc1=S	2	1	0	60*	6.6*	-19
Cc1ccc(O)c(C(=O)c2cc(C#N)c3nc4ccccc4n3c2)c1	-2	2	5	66*	-2	-134
O=C(O)C(Cc1ccccc1)N1C(=O)c2ccccc2C1=O (centres undefined)	-4	1	1	0	0	2
Cc1ccccc1-n1c(-c2csc(C)c2C)n[nH]c1=S	11*	0	-1	-3	-4	-55
C[C@@H]1CN([C@H](C)CO)S(=O)(=O)c2ccc(C#Cc3ccccc3)cc2O[C@H]1CN(C)C(=O)Nc1ccc2c(c1)OCO2	x	x	x	3	x	-14
COc1ccc(OC)c(CN2CCN(C(=O)c3cccc(S(=O)(=O)Nc4ccc(C)cc4)c3)CC2)c1	x	x	x	5	x	12
CC(/C=C/C=C/c1ccccc1)=N/NC(=O)c1ccc2c(c1)OCCO2	-2	0	0	0	-3	-12
S=C(NCc1ccc(Cl)c(Cl)c1)Nc1ccc2c(c1)OCO2	-2	-1	1	0	0	69*
Cc1ccc2cc(CNC[C@H]3O[C@@H](n4cc(C)c(=O)[nH]c4=O)C[C@@H]3O)c(N3CCOCC3)nc2c1	x	x	x	-2	x	5
SMILES	VIM-2 inhibitor	TRPML3 ag	TRPN1 ag	CRFBP-R2 agonist	IMP-1 inh	CRFBP-R2 block
C#CC(C)OC(=O)Nc1cnccc1C(F)(F)F (centres undefined)	-4	1	1	0	-3	1
COc1ccc(-c2nn(-c3ccccc3)cc2/C=C2/SC(=S)N(CCC(=O)O)C2=O)c(C)c1	-1	x	x	-1	-1	52*
O=C/C(=C\Nc1ccccn1)c1nc2cc(Cl)ccc2o1	-4	1	2	-3	-1	80*
COC(=O)C/C=N/N=C1/NC(=O)/C(=C/C(=O)O)S1	-3	0	1	-3	-3	0
COc1ccc(CCNC(=O)c2cc3c(=O)n4cccc(C)c4nc3s2)cc1OC	10*	x	x	0	0	3
CN(C)[C@@H]1C(=O)C(C(=O)NCN2CCCC2)=C(O)[C@@]2(O)C(=O)C3=C(O)c4c(O)cccc4[C@@](C)(O)C3CC12 (some centres undefined)	4	1	-1	x	5.7*	x
Cc1ccc(CSc2nnc(C(F)(F)F)n2Cc2ccc(F)cc2)cc1	-2	-1	-1	0	-3	-1
COc1ccc(CC(=O)Nc2cccc(-c3ccc4nnc(C)n4n3)c2)cc1	4	1	2	11	-3	33
CC(C)CC1COC(=O)N1 (centres undefined)	1	x	x	0	0	5
O=C(Nc1sc(-c2ccccc2)cc1C(=O)O)c1ccccc1	-3	0	0	-2	-2	52*
COc1ccc(-c2sc(C(=O)c3ccc(Cl)cc3Cl)cc2CC(=O)O)cc1	11*	x	x	1	-1	-8
Cc1ccc(CS(=O)(=O)c2ncc(Cl)c(C(=O)Nc3ccc(OC(F)F)cc3)n2)cc1	0	x	x	0	-1	54*
O=C1C=C(c2ccc(C(=O)O)cc2)C[C@@H](c2ccc3c(c2)OCO3)C1	x	x	x	-1	x	2
CCOC(=O)c1c(-c2ccccc2)csc1NC(=O)/C(C#N)=C/c1ccc(O)c(OC)c1	-2	1	1	198*	1	-216
CCOc1ccc(/C=C/C(=O)c2c(O)c3ccccc3oc2=O)cc1	-3	1	1	2	-1	20
CCN(CC)c1nc(C=Cc2ccc(N(C)C)cc2)c2nccnc2n1	x	x	x	215*	x	-211
CN(C)c1ccc(/C=C(\NC(=O)c2ccccc2)C(=O)NCCCn2ccnc2)cc1	-2	x	x	1	5.4*	2
Cc1ccc2cc(CN(CCCN(C)C)C(=O)NCc3ccccc3)c(=O)[nH]c2c1C	7.8*	1	0	0	-1	-4
CCC(C)c1ccc(S(=O)(=O)N2CCN(S(=O)(=O)c3ccc(NC(C)=O)cc3)CC2)cc1 (centres undefined)	-1	x	x	-1	-2	9
Cc1cc2nc(CN(C)C(=O)C3CCC(=O)N(C4CCCC4)C3)[nH]c2cc1C (centres undefined)	x	x	x	-1	x	11
